Screening data: PubChem BioAssay, several laboratories
Sampled rows, rich in hits. Any-hit rate of the full collection: about 12%.
L major viab = reduces viability of Leishmania major promastigotes; resazurin fluorescence viability; 200,000 compounds, 9% hits; inhibition, % at 10 µM; in the data active means inhibition above about 50%;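 further: promastigotes grown with compound for 44 hours at 28 °C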
Diaph inh CS = inhibits diaphorase or chemically oxidizes, flagging diaphorase assay artifacts; diaphorase resazurin-to-resorufin fluorescence, NADH, 16 min; bacterial (C. kluyveri) enzyme, not human; inhibition, % at 20 µM; 190,000 compounds, 0.69% hits;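 active means primary screen inhibition at 20 µM above a set limit, cut at about 50% in these data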;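 further: plate controls were DMSO with full reaction for no effect and wells lacking NADH for full effect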
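Test system: Clostridium kluyveri diaphorase enzyme / Quantity: diaphorase at 0.14 U/mL in enzyme working solution / Incubation: 16-min room-temperature incubation before reading / Benchmarks: NADH-free wells as positive control, DMSO-only neutral wells / Signal: resorufin fluorescence 544/590 nm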
ROMK mod = human ROMK K+ channel modulation, primary screen. B-score at 10 µM. 130,000 compounds, 2% hits. Tet-inducible ROMK, thallium flux fluorescence; actives lie on both sides;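 active means signal ratio slope over the read window, or its plate-corrected B-score, at least 3 SD from the plate mean, either direction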;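 further: B-score of the F/F0 ratio slope over 7 to 12 s after thallium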
Target sequence (P48048 whole entry, looked up): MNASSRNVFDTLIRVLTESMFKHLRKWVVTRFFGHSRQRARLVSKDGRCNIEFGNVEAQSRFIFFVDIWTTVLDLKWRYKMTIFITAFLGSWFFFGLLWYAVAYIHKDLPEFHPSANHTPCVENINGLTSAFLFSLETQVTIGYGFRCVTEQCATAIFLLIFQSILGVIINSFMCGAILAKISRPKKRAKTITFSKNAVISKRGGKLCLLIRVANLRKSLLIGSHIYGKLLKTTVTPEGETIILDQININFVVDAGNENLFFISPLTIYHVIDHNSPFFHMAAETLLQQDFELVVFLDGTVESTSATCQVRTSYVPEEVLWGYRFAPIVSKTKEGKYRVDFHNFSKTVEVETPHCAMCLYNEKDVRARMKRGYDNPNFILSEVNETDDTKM
Diaphorase act = counter-screen for diaphorase-based assays: diaphorase activators and chemical reducers; Diaphorase/resazurin coupled assay, resorufin fluorescence, 16 min; stronger effect = higher value; 1 = vehicle wells, 0 = NADH-free wells; activation factor at 20 µM; 190,000 compounds, 0.005% hits;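 active means diaphorase activity raised at least twofold by the compound at 20 µM; inactive means activation factor below 2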
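Measured by – red resorufin fluorescence at 544/590 nm excitation/emission · Test system – Clostridium kluyveri diaphorase, purified enzyme · Incubation – reaction time 16 min, room temperature · Buffer or medium – 50 mM HEPES pH 7.4 with 4.542 mM MgCl2, 0.005% Tween 20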
WT yeast gro inh = growth inhibition of WT yeast, mitochondrial fusion screen | AID 1362 | mitochondrial fusion phenotypic screen, WT strain | 190,000 compounds, 2.1% hits | inhibition, % at 10 µM; in the data active means inhibition above about 58%; tested in S. cerevisiae
KCC2 mod = modulators of human KCC2 chloride dependent transport. Q9H2X9. KCC2 cells, thallium flux FluoZin-2 fluorescence. B-score of Tl+ flux slope (higher = more flux/activation; lower = inhibition) at 10 µM. 190,000 compounds, 2.2% hits;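 active means thallium flux slope and its plate-corrected score both differing from the plate sample mean at a set confidence after two filtering rounds, in either direction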;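 further: slope of fluorescence scaled to starting intensity during 10 to 20 s after thallium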
* hit, by the source's call.

Screening Cc1ccc(NC2Sc3ccccc3NC2=O)cc1 (stereo not drawn) returned L major viab -12, Diaph inh CS 7, ROMK mod 0.64, Diaphorase act 0.9, WT yeast gro inh 3 and KCC2 mod 0.75.
COc1cc(C(=O)NCC(=O)OC(C)C(=O)Nc2ncc(Cl)cc2Cl)cc(OC)c1OC (stereo not drawn) was read as L major viab -6, Diaph inh CS -4, ROMK mod 0.78, Diaphorase act 1, WT yeast gro inh -9 and KCC2 mod -1.7.
CCOc1ccccc1CNCc1ccc(C(=O)O)cc1 was read as L major viab 6, Diaph inh CS 6, ROMK mod 0.19, Diaphorase act 0.9, WT yeast gro inh 6 and KCC2 mod 1.2.
Cc1sc(NC(=O)CN2CCOCC2)nc1-c1ccc2c(c1)CCN2S(=O)(=O)c1ccccc1 was read as L major viab 97*, Diaph inh CS 10, ROMK mod -0.082 and Diaphorase act 0.9.
C/C(=N\NC(=O)C(=O)Nc1cccc(Cl)c1C)c1ccncc1 was read as L major viab 69*, Diaph inh CS 6, ROMK mod 0.89, Diaphorase act 0.9, WT yeast gro inh -9 and KCC2 mod 0.027.
Cc1cccc(NC(=O)c2oc(=O)c3ccccc3c2-c2ccccc2)c1C was read as L major viab 80*, Diaph inh CS 16, ROMK mod 0.36, Diaphorase act 0.8, WT yeast gro inh -5 and KCC2 mod 1.3.
`Cc1ccc(C(=O)Nc2ccc3c4c(cccc24)CC3)cc1[N+](=O)[O-]` gave L major viab 60*, Diaph inh CS 12, Diaphorase act 0.9, WT yeast gro inh 8 and KCC2 mod 1.1.
For Cc1ccc(S(=O)(=O)N2CCC(C(=O)NCc3ccncc3)CC2)cc1 the results were L major viab 0, Diaph inh CS 14, Diaphorase act 0.9 and WT yeast gro inh 1.
For CCOC(=O)C(C)Oc1ncnc2cccc(F)c12 (stereo not drawn) the results were L major viab -6, Diaph inh CS -3, ROMK mod -0.11, Diaphorase act 1, WT yeast gro inh -6 and KCC2 mod 0.56.
`CCN(CC)C(=O)C1CCCN(Cc2ccc(F)c(F)c2)C1` (stereo not drawn) gave L major viab -5, Diaph inh CS 8, Diaphorase act 0.9, WT yeast gro inh -6 and KCC2 mod 1.1.
Screening O=C(CCCSc1nnc(Nc2ccccc2F)s1)N1CCOCC1 returned L major viab 2, Diaph inh CS 17, ROMK mod -0.59, Diaphorase act 0.8, WT yeast gro inh -5 and KCC2 mod -0.27.
`CCOC(=O)c1sc(NC(=O)C(CC)Sc2nc3ccccc3[nH]2)nc1C` (stereo not drawn) gave L major viab 54*, ROMK mod -0.52 and KCC2 mod -0.82.
CCNC(=S)NNC(=O)c1csc2c1CCCC2 was read as L major viab -7, Diaph inh CS -10, ROMK mod 0.023, Diaphorase act 1.1, WT yeast gro inh -3 and KCC2 mod -0.34.
For O=C(c1sc2cccc(F)c2c1Cl)N1CCN(c2ncccn2)CC1 the results were L major viab 77*, Diaph inh CS 16, Diaphorase act 0.8, WT yeast gro inh 2 and KCC2 mod -0.31.
For CC(C)c1ccc(/C=C2\SC(N3CCCC3)=NC2=O)cc1 the results were L major viab 21, Diaph inh CS 17, ROMK mod -0.35, Diaphorase act 0.8, WT yeast gro inh 26 and KCC2 mod -0.035.
CN(C)CCN(C(=O)/C=C/c1cccs1)c1nc2c(F)cc(F)cc2s1 was read as L major viab 77*, Diaph inh CS -4, Diaphorase act 1, WT yeast gro inh 26 and KCC2 mod 0.92.
For COc1cc(C2C(C#N)=C(C)NC3=C2C(=O)c2ccccc23)cc(OC)c1OC (stereo not drawn) the results were L major viab 15, Diaph inh CS 29, ROMK mod 3.2*, Diaphorase act 0.7 and WT yeast gro inh 1.
`O=C(Cc1ccc(Cl)c(Cl)c1)Nc1ccccc1N1CCOCC1` gave L major viab 6, Diaph inh CS 12, ROMK mod -0.25, Diaphorase act 0.9, WT yeast gro inh 29 and KCC2 mod 0.0023.
`Cc1ccc(SCCNC(=O)/C=C/c2ccc([N+](=O)[O-])cc2)cc1` gave L major viab 62*, Diaph inh CS 17, ROMK mod -0.51, Diaphorase act 0.8, WT yeast gro inh 25 and KCC2 mod -2.8.
Screening Cc1nc(-c2coc3c(CN(C)C)c(O)ccc3c2=O)cs1 returned L major viab 7, Diaph inh CS 4, ROMK mod -0.51, Diaphorase act 1 and WT yeast gro inh -7.
For O=C(NC(=S)Nc1ccc(N2CCCCC2)c(Cl)c1)c1ccc2c(c1)OCCO2 the results were L major viab 49, Diaph inh CS 22, ROMK mod -0.097, Diaphorase act 0.8, WT yeast gro inh 8 and KCC2 mod -0.89.
`CCOc1ccc(/C=N/NC(=O)c2ccc(Cn3cc(Br)cn3)o2)cc1` gave L major viab 59*, Diaph inh CS 6, ROMK mod -0.28, Diaphorase act 0.9, WT yeast gro inh 6 and KCC2 mod -0.59.
For COc1cc(C(=S)N2CCN(c3ccccc3Cl)CC2)cc(O)c1O the results were L major viab 16, Diaph inh CS 61*, ROMK mod -0.83, Diaphorase act 0.4, WT yeast gro inh -3 and KCC2 mod 0.16.
Screening CC(C)(C)SCCNC(=O)CSc1ccccc1 returned L major viab -3 and WT yeast gro inh -2.
Cc1ccc(NC(=S)NCCSc2ccc(Cl)cc2)cc1 was read as L major viab 28, Diaph inh CS -1, ROMK mod 0.021, Diaphorase act 1, WT yeast gro inh 25 and KCC2 mod 1.9.
O=C(COc1ccc(Cl)cc1Cl)NCCC1=CCCCC1 was read as L major viab -4, Diaph inh CS 27, Diaphorase act 0.7 and WT yeast gro inh 66*.
`CCc1ccccc1NS(=O)(=O)c1ccc2[nH]cc(C(=O)NCC3CCCO3)c(=O)c2c1` (stereo not drawn) gave L major viab 6, Diaph inh CS 25, Diaphorase act 0.8, WT yeast gro inh -19 and KCC2 mod 0.44.
Screening CCN(C(=S)NCc1ccccc1)c1ccccc1 returned L major viab 24, Diaph inh CS 4, ROMK mod 0.05, Diaphorase act 1, WT yeast gro inh 16 and KCC2 mod 0.79.
